# Laboratory results: ChEMBL document CHEMBL1165886, “Synthesis, anticonvulsant and toxicity screening of newer pyrimidine semicarbazone derivatives” (Eur J Med Chem, 2010)
# Calls of active or inactive are those of the source. The calls are words filed in the database; no cut-off is given here.
# Columns and labels:
# [1] = tested on: Mus musculus; test: Anticonvulsant activity in ip dosed Albino mouse assessed as protection against scPTZ-induced seizure after 4 hrs; type: functional
# Outline: (§1)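 Test compound given i.p. in polyethylene glycol at 30, 100 and 300 mg/kg. Pentylenetetrazole 75 mg/kg, as a 0.5% solution, injected subcutaneously in the posterior midline. Animals examined 0.5 h and 4 h after dosing. Value is the minimum dose active in half or more of the mice; dash means no activity at maximum dose.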
# [2] = tested on: Mus musculus; test: Neurotoxicity in Albino mouse assessed as minimal motor impairment at 300 mg/kg, ip after 4 hrs by rotarod test; type: toxicity, organism-based; set-up: dose 300 mg/kg, route intraperitoneal; settings: in vivo
# Outline: (§2)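 Mice pretrained on an accelerating rotorod, 3.2 cm diameter, rotating at 10 rpm. Test compound given i.p. in polyethylene glycol at 30, 100 and 300 mg/kg; examined at 0.5 h and 4 h. Neurotoxicity = inability to hold equilibrium on the rod for at least 1 min in each trial. Minimum dose affecting half or more of mice reported.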
# [3] = Neurotoxicity in ip dosed Albino mouse assessed as minimal motor impairment after 0.5 hrs by rotarod test; type: toxicity, organism-based; settings: in vivo; outline: as §2
# [4] = tested on: Mus musculus; test: Anticonvulsant activity in Albino mouse assessed as protection against maximal electric shock-induced seizure at 300 mg/kg, ip after 4 hrs; type: functional, organism-based; set-up: dose 300 mg/kg
# Outline: (§3)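 Mice given test compound i.p. in polyethylene glycol at 30, 100 and 300 mg/kg; corneal electrodes delivered 50 mA, 60 Hz for 0.25 s at 0.5 h and 4.0 h after dosing. Protection scored as abolition of hind limb tonic extension.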
# [5] = tested on: Mus musculus; test: Anticonvulsant activity in ip dosed Albino mouse assessed as protection against scPTZ-induced seizure after 0.5 hrs; type: functional; outline: as §1
# [6] = tested on: Mus musculus; test: Anticonvulsant activity in ip dosed Albino mouse assessed as protection against maximal electric shock-induced seizure after 0.5 hrs; type: functional; outline: as §3
# [7] = tested on: Mus musculus; test: Anticonvulsant activity in ip dosed Albino mouse assessed as protection against maximal electric shock-induced seizure after 4 hrs; type: functional; outline: as §3
# [8] = tested on: Mus musculus; test: Anticonvulsant activity in Albino mouse assessed as protection against scPTZ-induced seizure at 300 mg/kg, ip after 4 hrs; type: functional, organism-based; set-up: dose 300 mg/kg; outline: as §1
# [9] = Neurotoxicity in ip dosed Albino mouse assessed as minimal motor impairment after 4 hrs by rotarod test; type: toxicity, organism-based; settings: in vivo; outline: as §2
# [10] = tested on: Mus musculus; test: Anticonvulsant activity in Albino mouse assessed as protection against scPTZ-induced seizure at 300 mg/kg, ip after 0.5 hrs; type: functional, organism-based; set-up: dose 300 mg/kg; outline: as §1
# [11] = tested on: Mus musculus; test: Anticonvulsant activity in Albino mouse assessed as protection against maximal electric shock-induced seizure at 300 mg/kg, ip after 0.5 hrs; type: functional, organism-based; set-up: dose 300 mg/kg; outline: as §3
# [12] = organism: Mus musculus; test: Hepatotoxicity in Albino mouse assessed as total protein level measured per 100 mL (RVb = 1.69 +/- 0.05 g); type: toxicity, organism-based; settings: in vivo
# [13] = organism: Mus musculus; test: Hepatotoxicity in Albino mouse assessed as albumin level measured per 100 mL (RVb =1.45 +/- 0.06 g); type: toxicity, organism-based; settings: in vivo
# [14] = organism: Mus musculus; test: Hepatotoxicity in Albino mouse assessed as change in SGPT level; type: toxicity, organism-based; settings: in vivo
# Outline: (§4)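 Serum alkaline phosphatase, SGOT and SGPT levels measured in treated mice versus control; transaminases estimated by the Reitman–Frankel method. Results given as mean ± SEM.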
# [15] = organism: Mus musculus; test: Hepatotoxicity in Albino mouse assessed as globulin level measured per 100 mL (RVb = 0.24 +/- 0.03 g); type: toxicity, organism-based; settings: in vivo
# [16] = organism: Mus musculus; test: Hepatotoxicity in Albino mouse assessed as change in SGOT level; type: toxicity, organism-based; settings: in vivo; outline: as §4
# [17] = organism: Mus musculus; test: Hepatotoxicity in Albino mouse assessed as change in alkaline phosphatase level; type: toxicity, organism-based; settings: in vivo; outline: as §4
# [18] = tested on: Mus musculus; test: Neurotoxicity in Albino mouse assessed as minimal motor impairment at 300 mg/kg, ip after 0.5 hrs by rotarod test; type: toxicity, organism-based; set-up: dose 300 mg/kg, route intraperitoneal; settings: in vivo; outline: as §2
Structure (SMILES),ED50 [1],TD50 at 0.5 h [3],ED50 [5],ED50 [6],ED50 [7],Activity [8],TD50 at 4 h [9],Activity [10],Activity [11],also measured
COc1ccc(/C(C)=N\NC(=O)Nc2nc(-c3ccc(F)cc3)cc(-c3ccc([N+](=O)[O-])cc3)n2)cc1,300 mg/kg,300 mg/kg,100 mg/kg,100 mg/kg,–,–,–,–,–,Activity [2]: Non-toxic; Activity [4]: inactive
CCC1(c2ccccc2)C(=O)NC(=O)NC1=O [PHENOBARBITAL],–,100 mg/kg,–,100 mg/kg,30 mg/kg,inactive,300 mg/kg,inactive,–,–
COc1ccc(-c2cc(-c3ccc(F)cc3)nc(NC(=O)N/N=C\c3ccccc3Cl)n2)c(OC)c1,–,–,–,–,300 mg/kg,inactive,–,inactive,inactive,–
C/C(=N/NC(=O)Nc1nc(-c2ccc(C)cc2)cc(-c2ccc(Cl)cc2)n1)c1ccc(Cl)cc1,300 mg/kg,–,300 mg/kg,30 mg/kg,300 mg/kg,–,–,–,–,Activity [12]: 1.71 g; Activity [13]: 1.52 g; Activity [14]: Non-toxic; Activity [2]: Non-toxic; Activity [15]: 0.19 g; Activity [16]: Non-toxic; Activity [17]: Non-toxic; Activity [18]: Non-toxic
COc1ccc(-c2cc(-c3ccc(Cl)cc3)nc(NC(=O)N/N=C\c3ccccc3Cl)n2)c(OC)c1,–,–,–,–,300 mg/kg,inactive,–,inactive,inactive,–
COc1ccc(-c2cc(-c3ccc(F)cc3)nc(NC(=O)N/N=C\c3ccccc3[N+](=O)[O-])n2)c(OC)c1,300 mg/kg,–,–,300 mg/kg,–,–,–,inactive,–,Activity [4]: inactive
COc1ccc(-c2cc(-c3ccc(F)cc3)nc(NC(=O)N/N=C\c3ccc([N+](=O)[O-])cc3)n2)cc1OC,–,–,300 mg/kg,100 mg/kg,300 mg/kg,inactive,300 mg/kg,–,–,Activity [18]: Non-toxic
COc1ccc(-c2cc(-c3ccc(Cl)cc3)nc(NC(=O)N/N=C\c3ccccc3[N+](=O)[O-])n2)c(OC)c1,–,–,–,–,300 mg/kg,inactive,–,inactive,inactive,–
COc1ccc(-c2cc(-c3ccc(Cl)cc3)nc(NC(=O)N/N=C\c3ccc([N+](=O)[O-])cc3)n2)cc1OC,100 mg/kg,–,100 mg/kg,30 mg/kg,100 mg/kg,–,–,–,–,Activity [12]: 2 g; Activity [13]: 1.74 g; Activity [14]: Non-toxic; Activity [2]: Non-toxic; Activity [15]: 0.26 g; Activity [16]: Non-toxic; Activity [17]: Non-toxic; Activity [18]: Non-toxic
COc1ccc(/C(C)=N\NC(=O)Nc2nc(-c3ccc(Cl)cc3)cc(-c3ccc([N+](=O)[O-])cc3)n2)cc1,–,–,–,–,300 mg/kg,inactive,–,inactive,inactive,–
COc1ccc(-c2cc(-c3ccc(F)cc3)nc(NC(=O)N/N=C\c3cccc(Cl)c3)n2)cc1OC,–,–,–,300 mg/kg,300 mg/kg,inactive,–,inactive,–,–
COc1ccc(-c2cc(-c3ccc(Cl)cc3)nc(NC(=O)N/N=C\c3cccc(Cl)c3)n2)cc1OC,300 mg/kg,300 mg/kg,–,100 mg/kg,300 mg/kg,–,300 mg/kg,inactive,–,–
CCC1(C)CC(=O)NC1=O (stereo unspecified) [ETHOSUXIMIDE],300 mg/kg,–,100 mg/kg,–,–,–,–,–,inactive,Activity [2]: Non-toxic; Activity [4]: inactive; Activity [18]: Non-toxic
C/C(=N/NC(=O)Nc1nc(-c2ccc(F)cc2)cc(-c2ccc([N+](=O)[O-])cc2)n1)c1ccc(C)cc1,300 mg/kg,–,300 mg/kg,100 mg/kg,300 mg/kg,–,300 mg/kg,–,–,Activity [18]: Non-toxic
COc1ccc(-c2cc(-c3ccc(F)cc3)nc(NC(=O)N/N=C(/C)c3ccc(C)cc3)n2)cc1,–,100 mg/kg,300 mg/kg,–,100 mg/kg,–,–,–,inactive,Activity [2]: Non-toxic
C/C(=N/NC(=O)Nc1nc(-c2ccc(C)cc2)cc(-c2ccc(Cl)cc2)n1)c1ccc([N+](=O)[O-])cc1,300 mg/kg,100 mg/kg,300 mg/kg,100 mg/kg,300 mg/kg,–,100 mg/kg,–,–,–
C/C(=N/NC(=O)Nc1nc(-c2ccc(Cl)cc2)cc(-c2ccc([N+](=O)[O-])cc2)n1)c1ccc(C)cc1,300 mg/kg,–,–,300 mg/kg,300 mg/kg,–,–,inactive,–,–
COc1ccc(-c2cc(-c3ccc(Cl)cc3)nc(NC(=O)N/N=C(/C)c3ccc(C)cc3)n2)cc1,–,–,–,300 mg/kg,–,inactive,–,inactive,–,Activity [4]: inactive
O=C1NC(=O)C(c2ccccc2)(c2ccccc2)N1 [PHENYTOIN],–,100 mg/kg,–,30 mg/kg,30 mg/kg,inactive,100 mg/kg,inactive,–,–
COc1ccc(-c2cc(-c3ccc(Cl)cc3)nc(NC(=O)N/N=C(/C)c3ccccc3Cl)n2)cc1,300 mg/kg,–,–,–,–,–,–,inactive,inactive,Activity [4]: inactive
C/C(=N/NC(=O)Nc1nc(-c2ccc(C)cc2)cc(-c2ccc(F)cc2)n1)c1ccc(Cl)cc1,300 mg/kg,–,100 mg/kg,30 mg/kg,100 mg/kg,–,300 mg/kg,–,–,Activity [12]: 1.93 g; Activity [13]: 1.62 g; Activity [14]: Non-toxic; Activity [15]: 0.31 g; Activity [16]: Non-toxic; Activity [17]: Non-toxic; Activity [18]: Non-toxic
C/C(=N/NC(=O)Nc1nc(-c2ccc(C)cc2)cc(-c2ccc(F)cc2)n1)c1ccc([N+](=O)[O-])cc1,300 mg/kg,100 mg/kg,–,100 mg/kg,300 mg/kg,–,100 mg/kg,inactive,–,–
